SMILES strings stand for the structures.

Test [1] can be described thus: Selectivity ratio of Ki for human alpha-carbonic anhydrase 1 to Ki for Leishmania donovani chagasi beta-carbonic anhydrase. In a few lines:
(§1)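 Ki ratio, human CA isoform Ki divided by pathogen β-CA Ki, used as an index of selectivity for the pathogen enzyme over the human enzyme.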

Test [2] can be described thus: Selectivity ratio of Ki for human alpha-carbonic anhydrase 1 to Ki for Brucella suis beta-carbonic anhydrase 1.
Test [3] can be described thus: Selectivity ratio of Ki for human alpha-carbonic anhydrase 2 to Ki for Brucella suis beta-carbonic anhydrase 2.
A short description of test [4]: Inhibition of Cryptococcus neoformans beta-carbonic anhydrase incubated for 15 mins prior to testing by stopped-flow CO2 hydration assay. The gist of the method:
(§2)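 CO2 was 1.7–17 mM. Initial rates were taken from at least six traces of the first 5–10% of reaction over 10–100 s, with uncatalysed rates subtracted. Inhibitor dilutions were in water down to 0.01 nM, preincubated with enzyme 15 min at room temperature.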

In test [5] the test system is Brucella suis. Put plainly: Potency index, ratio of benzolamide Ki to compound Ki for Brucella suis beta-carbonic anhydrase 1.
A short description of test [6]: Selectivity ratio of Ki for human alpha-carbonic anhydrase 1 to Ki for Cryptococcus neoformans beta-carbonic anhydrase. The gist of the method:
as §1

For test [7], the system named is Brucella suis. Nature of the test: Potency index, ratio of acetazolamide Ki to compound Ki for Brucella suis beta-carbonic anhydrase 1.
Test [8] relates to Brucella suis. Nature of the test: Potency index, ratio of dichlorphenamide Ki to compound Ki for Brucella suis beta-carbonic anhydrase 2.
A short description of test [9]: Selectivity ratio of Ki for human alpha-carbonic anhydrase 2 to Ki for Leishmania donovani chagasi beta-carbonic anhydrase. The gist of the method:
as §1

The subject of test [10] is Brucella suis. Nature of the test: Potency index, ratio of acetazolamide Ki to compound Ki for Brucella suis beta-carbonic anhydrase 2.
Test [11] in a line: Inhibition of Brucella suis beta-carbonic anhydrase 2 incubated for 15 mins prior to testing by stopped-flow CO2 hydration assay. The gist of the method:
(§3)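 Stopped-flow CO2 hydration; 0.2 mM phenol red read at 557 nm in 10 mM Hepes pH 7.4, 10 mM Tris-HCl, 0.1 M NaSO4; CO2 1.7–17 mM. Inhibitor (10 mM water stock, diluted down to 0.01 nM) preincubated with enzyme 15 min at room temperature. Initial rates from at least six traces of the first 5–10% of reaction, over 10–100 s, with uncatalysed rates subtracted.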

Test [12] can be described thus: Inhibition of Leishmania donovani chagasi beta-carbonic anhydrase incubated for 15 mins prior to testing by stopped-flow CO2 hydration assay. The gist of the method: as §2
A short description of test [13]: Selectivity ratio of Ki for human alpha-carbonic anhydrase 2 to Ki for Brucella suis beta-carbonic anhydrase 1.
Test [14] relates to Brucella suis. Nature of the test: Potency index, ratio of benzolamide Ki to compound Ki for Brucella suis beta-carbonic anhydrase 2.
A short description of test [15]: Selectivity ratio of Ki for human alpha-carbonic anhydrase 1 to Ki for Brucella suis beta-carbonic anhydrase 2.
Test [16] in a line: Selectivity ratio of Ki for human alpha-carbonic anhydrase 2 to Ki for Cryptococcus neoformans beta-carbonic anhydrase. The gist of the method:
as §1

Test [17] can be described thus: Inhibition of Brucella suis beta-carbonic anhydrase 1 incubated for 15 mins prior to testing by stopped-flow CO2 hydration assay. The gist of the method:
as §3

The test system of test [18] is Brucella suis. Put plainly: Potency index, ratio of dichlorphenamide Ki to compound Ki for Brucella suis beta-carbonic anhydrase 1.

Regarding `NS(=O)(=O)c1ccc(CC/N=C/c2c[nH]c3ccc(Br)cc23)cc1`, the Ratio Ki in [1] stood at 0.9; in [2], 70.2; in test [3], 243; in test [5], 2; in test [6] it was 1840; in test [7], 2. Moreover, the Ratio Ki in test [8] was 100; in test [9], 0.3; in test [10], 100; in [13] it was 23.9; in test [14], 100; in test [15] it was 714. Further, the Ratio Ki in test [16] came out at 627; in [18], 2. For the same compound, the Ki in [4] is 0.95 nM; in test [11], 2.45 nM; in [12], 2030 nM; in [17], 24.9 nM.

For the compound `NS(=O)(=O)c1ccc(/N=C/c2ccccc2)c(F)c1`, the Ratio Ki is < 0.2 in [1]; 43.2 in test [2]; 307 in test [3]; 2 in [5]; 891 in [6]; 2 in test [7]. Also, the Ratio Ki in test [8] amounted to 100; in test [9] it was 0.3; in [10] it was 100; in test [13], 61.5; in test [14], 100; in test [15], 216. Besides, the Ratio Ki stood at 1270 in test [16] and 2 in test [18]. The Ki in test [4] is 0.56 nM; in [11] it was 2.31 nM; in [12], > 2500 nM; in test [17] it was 11.5 nM.

Regarding `NS(=O)(=O)c1ccc(CC/N=C/c2c(F)c(F)cc(F)c2F)cc1`, the Ratio Ki in [1] worked out at 24.5; in [2], 90.1; in [3] it was 255; in test [5], 2; in [6] it was 1160; in [7], 2. For the same compound, the Ratio Ki in test [8] is 100; in test [9] it was 6.1; in test [10], 100; in [13], 22.3; in test [14], 100; in [15], 1030. Besides, the results for the Ratio Ki in test [16] and in test [18] were 288 and 2, respectively. In addition, the Ki in test [4] was 2.26 nM; in test [11], 2.56 nM; in test [12], 107 nM; in test [17], 29.2 nM.

As a reminder, the Ki is a measure of affinity in units of concentration, obtained from inhibition or displacement. Lower therefore signals tighter binding.
